Assay results as given in ChEMBL document CHEMBL1926607 (J Med Chem, 2011).

Legend:
[1] = target: 5-hydroxytryptamine receptor 2A (Rattus norvegicus, UniProt P14842); experiment: Displacement of [3H]ketanserin from 5HT2A receptor in Sprague-Dawley albinus rat frontal cortex membranes after 15 mins; type: cell membranes, Membrane
In short: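 Rat frontal cortex membranes (male Sprague–Dawley, 180–200 g). Nonspecific binding was set with 1 μM cinanserin.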

[2] = target: T1, 5-hydroxytryptamine receptor 1A (Homo sapiens) (UniProt P08908); experiment: Agonist activity at human 5HT1A receptor expressed in human HeLa cells assessed as inhibition of forskolin-stimulated cAMP production pretreated 20 mins before forskolin challenge measured after 2 hrs by RIA relative to control; type: functional, cell-based
T1 sequence (whole entry): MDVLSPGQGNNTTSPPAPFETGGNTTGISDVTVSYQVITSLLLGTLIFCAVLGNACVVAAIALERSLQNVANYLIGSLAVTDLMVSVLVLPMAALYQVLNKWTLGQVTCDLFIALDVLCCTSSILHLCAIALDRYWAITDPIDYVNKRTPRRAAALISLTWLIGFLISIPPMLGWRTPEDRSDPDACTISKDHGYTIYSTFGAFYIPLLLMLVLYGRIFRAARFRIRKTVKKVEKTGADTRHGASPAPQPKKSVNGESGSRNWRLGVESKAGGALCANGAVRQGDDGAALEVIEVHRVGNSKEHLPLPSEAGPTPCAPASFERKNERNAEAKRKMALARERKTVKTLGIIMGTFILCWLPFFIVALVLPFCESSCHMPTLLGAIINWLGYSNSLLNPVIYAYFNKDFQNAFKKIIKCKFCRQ

[3] = target: T2, 5-hydroxytryptamine receptor 1A (Homo sapiens, UniProt P08908); experiment: Agonist activity at human 5HT1A receptor expressed in human HeLa cells assessed as inhibition of forskolin-stimulated cAMP production […] measured after 2 hrs by RIA; type: functional, cell-based
T2 sequence (P08908 whole entry): T1 sequence (whole entry)
In short: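 HeLa cells stably expressing the h5-HT1AR, grown in DMEM with 2 mM glutamine, 1 mM pyruvate and 10% heat-inactivated FCS, and used after 2–3 days at about 7.5 × 10^4 cells/well. After a PBS wash, cells were incubated 10 min in PBS with 0.5 mM isobutylmethylxanthine and 10 μM forskolin, with or without compound. The reaction was stopped with ice-cold ethanol, extracted 2 h and lyophilized; cAMP was measured by RIA.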

[4] = target: T3, 5-hydroxytryptamine receptor 1A (Rattus norvegicus, UniProt P19327); experiment: Displacement of [3H]-8-OH-DPAT from 5-HT1A receptor in Sprague-Dawley albinus rat cerebral cortex membranes after 15 mins; type: cell membranes, Membrane
T3 sequence (P19327 whole entry): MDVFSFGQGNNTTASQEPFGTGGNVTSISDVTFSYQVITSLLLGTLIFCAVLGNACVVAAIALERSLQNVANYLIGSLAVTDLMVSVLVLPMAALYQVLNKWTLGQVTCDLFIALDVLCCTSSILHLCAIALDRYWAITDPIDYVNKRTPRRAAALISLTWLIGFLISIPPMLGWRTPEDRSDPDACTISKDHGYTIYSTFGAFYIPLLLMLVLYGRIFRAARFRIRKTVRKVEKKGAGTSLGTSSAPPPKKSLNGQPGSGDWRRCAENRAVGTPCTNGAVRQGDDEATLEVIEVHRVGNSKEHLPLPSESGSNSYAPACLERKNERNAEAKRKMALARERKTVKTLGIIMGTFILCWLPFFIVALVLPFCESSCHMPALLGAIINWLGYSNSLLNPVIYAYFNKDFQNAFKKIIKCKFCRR

[5] = target: T4, 5-hydroxytryptamine receptor 3A (Rattus norvegicus, UniProt P35563); experiment: Displacement of [3H]-LY278584 from 5HT3 receptor in Sprague-Dawley albinus rat cerebral cortex membranes after 30 mins; type: cell membranes, Membrane
T4 sequence (P35563 whole entry): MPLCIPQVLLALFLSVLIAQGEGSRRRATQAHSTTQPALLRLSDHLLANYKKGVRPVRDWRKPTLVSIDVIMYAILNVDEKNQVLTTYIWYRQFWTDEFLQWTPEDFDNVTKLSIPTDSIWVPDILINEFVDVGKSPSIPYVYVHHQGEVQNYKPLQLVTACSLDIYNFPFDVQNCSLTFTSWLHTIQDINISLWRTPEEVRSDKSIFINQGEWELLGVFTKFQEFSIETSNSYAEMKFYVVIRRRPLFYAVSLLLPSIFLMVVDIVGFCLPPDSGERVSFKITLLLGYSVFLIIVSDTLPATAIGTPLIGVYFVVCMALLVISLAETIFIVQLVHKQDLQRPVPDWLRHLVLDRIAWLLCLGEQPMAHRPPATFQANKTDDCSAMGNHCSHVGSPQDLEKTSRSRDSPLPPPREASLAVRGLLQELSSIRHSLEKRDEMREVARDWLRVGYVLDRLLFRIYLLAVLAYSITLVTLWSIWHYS

D(2) dopamine receptor = D(2) dopamine receptor (Rattus norvegicus, UniProt P61169); experiment: Displacement of [3H]spiperone from dopamine D2 receptor in Sprague-Dawley albinus rat striatal membranes after 15 mins; type: cell membranes, Membrane
Sequence of D(2) dopamine receptor (P61169 whole entry): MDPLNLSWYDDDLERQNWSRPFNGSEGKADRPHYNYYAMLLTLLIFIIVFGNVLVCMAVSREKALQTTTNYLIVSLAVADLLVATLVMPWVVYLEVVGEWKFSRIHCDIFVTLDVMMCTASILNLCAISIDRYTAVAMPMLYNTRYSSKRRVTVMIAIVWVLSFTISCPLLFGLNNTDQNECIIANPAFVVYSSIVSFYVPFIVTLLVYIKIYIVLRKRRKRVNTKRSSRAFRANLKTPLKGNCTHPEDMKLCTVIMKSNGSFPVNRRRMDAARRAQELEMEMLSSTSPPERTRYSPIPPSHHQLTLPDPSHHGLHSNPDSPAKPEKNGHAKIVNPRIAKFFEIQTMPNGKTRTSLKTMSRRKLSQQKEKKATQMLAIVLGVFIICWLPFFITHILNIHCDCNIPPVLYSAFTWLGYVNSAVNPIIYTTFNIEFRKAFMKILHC

[6] = target: T5, Adrenergic receptor alpha-1 (Rattus norvegicus, UniProt P15823+P23944+P43140); experiment: Displacement of [3H]prazosin from alpha1 adrenoceptor in Sprague-Dawley albinus rat cerebral cortex membranes after 30 mins; type: cell membranes, Membrane
T5 sequence (P15823 whole entry): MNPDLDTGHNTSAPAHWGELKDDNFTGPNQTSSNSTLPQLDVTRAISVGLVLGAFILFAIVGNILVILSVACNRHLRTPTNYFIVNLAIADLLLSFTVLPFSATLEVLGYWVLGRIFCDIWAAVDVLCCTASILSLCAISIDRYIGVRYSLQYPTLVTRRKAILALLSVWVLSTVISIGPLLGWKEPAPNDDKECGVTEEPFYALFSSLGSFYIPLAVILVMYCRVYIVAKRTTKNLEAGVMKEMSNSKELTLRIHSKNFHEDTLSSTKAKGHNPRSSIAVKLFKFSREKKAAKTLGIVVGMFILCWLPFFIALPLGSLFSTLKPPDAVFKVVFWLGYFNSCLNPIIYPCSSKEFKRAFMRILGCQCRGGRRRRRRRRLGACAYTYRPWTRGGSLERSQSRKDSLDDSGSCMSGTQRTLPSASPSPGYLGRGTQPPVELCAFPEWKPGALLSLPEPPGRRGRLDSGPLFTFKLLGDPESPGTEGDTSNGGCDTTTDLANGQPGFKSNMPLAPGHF
T5 sequence (P23944 whole entry): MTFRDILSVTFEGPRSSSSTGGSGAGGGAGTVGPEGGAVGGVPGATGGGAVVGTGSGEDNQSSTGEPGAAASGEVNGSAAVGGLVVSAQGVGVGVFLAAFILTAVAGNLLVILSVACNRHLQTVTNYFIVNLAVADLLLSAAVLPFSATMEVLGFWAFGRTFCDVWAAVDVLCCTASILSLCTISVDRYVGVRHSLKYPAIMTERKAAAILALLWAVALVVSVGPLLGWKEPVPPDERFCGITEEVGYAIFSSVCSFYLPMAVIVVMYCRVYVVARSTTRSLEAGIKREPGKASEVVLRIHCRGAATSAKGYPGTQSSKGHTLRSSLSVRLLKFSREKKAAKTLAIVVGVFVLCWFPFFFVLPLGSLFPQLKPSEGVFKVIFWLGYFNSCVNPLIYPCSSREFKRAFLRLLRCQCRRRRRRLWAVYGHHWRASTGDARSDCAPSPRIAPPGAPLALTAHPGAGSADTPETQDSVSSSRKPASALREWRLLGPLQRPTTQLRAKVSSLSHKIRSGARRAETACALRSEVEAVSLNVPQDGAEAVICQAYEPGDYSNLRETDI
T5 sequence (P43140 whole entry): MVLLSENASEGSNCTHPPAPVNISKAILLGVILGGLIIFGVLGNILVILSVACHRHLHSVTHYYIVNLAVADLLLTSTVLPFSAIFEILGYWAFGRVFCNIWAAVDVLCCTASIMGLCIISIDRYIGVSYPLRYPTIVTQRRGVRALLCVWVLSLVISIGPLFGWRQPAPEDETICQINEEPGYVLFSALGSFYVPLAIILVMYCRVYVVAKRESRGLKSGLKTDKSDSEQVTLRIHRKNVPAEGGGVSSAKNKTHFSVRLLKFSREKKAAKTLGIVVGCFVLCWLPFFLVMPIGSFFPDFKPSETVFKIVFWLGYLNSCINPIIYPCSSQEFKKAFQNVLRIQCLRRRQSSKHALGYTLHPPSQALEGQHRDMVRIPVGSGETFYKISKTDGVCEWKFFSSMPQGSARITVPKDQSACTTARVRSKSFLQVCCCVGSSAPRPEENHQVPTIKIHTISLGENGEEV
In short: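 Rat cerebral cortex membranes (about 250 μg protein; male Sprague–Dawley, 180–200 g) in 50 mM Tris-HCl with 10 mM MgCl2, pH 7.4. Incubation was 30 min at 25 °C with 0.2 nM [3H]prazosin and six competitor concentrations. Nonspecific binding was set with 10 μM phentolamine.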

Sequence of 5-hydroxytryptamine receptor 2A (P14842 whole entry): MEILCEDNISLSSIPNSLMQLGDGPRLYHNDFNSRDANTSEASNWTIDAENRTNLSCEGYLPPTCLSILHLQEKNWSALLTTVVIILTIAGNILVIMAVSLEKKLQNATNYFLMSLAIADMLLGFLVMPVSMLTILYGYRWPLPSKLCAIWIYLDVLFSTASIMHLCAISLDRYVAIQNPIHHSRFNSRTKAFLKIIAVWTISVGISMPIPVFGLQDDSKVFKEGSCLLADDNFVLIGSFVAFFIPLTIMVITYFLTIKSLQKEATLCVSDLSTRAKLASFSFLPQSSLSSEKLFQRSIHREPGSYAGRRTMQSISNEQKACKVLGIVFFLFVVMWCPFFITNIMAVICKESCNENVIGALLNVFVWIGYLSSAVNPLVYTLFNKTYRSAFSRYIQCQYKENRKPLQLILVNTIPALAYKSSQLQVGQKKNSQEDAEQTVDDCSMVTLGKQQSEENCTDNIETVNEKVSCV

| SMILES | Ki [1] [nM] | Ki [4] [nM] | further results |
| --- | --- | --- | --- |
| O=C1CSC(=O)N1CCCCCCCCNCC1CCc2ccccc2O1 (stereo not given) | > 1000 | – | Emax [2]: 88.6%; EC50 [3]: 25.9 nM |
| O=C1C2CCCN2C(=O)N1CCCCNCc1ccco1 (stereo not given) | – | > 1000 | – |
| O=C1C2CSCN2C(=O)N1CCCCNCC1CCc2ccccc2O1 (stereo not given) | > 1000 | 13 | Emax [2]: 89.3% |
| O=C1C2CCCN2C(=O)N1CCCCCCNCC1CCc2ccccc2O1 (stereo not given) | > 1000 | 5.9 | Emax [2]: 91.2%; EC50 [3]: 21.8 nM |
| O=C1C2CCCN2C(=O)N1CCCCNCc1ccccc1 (stereo not given) | – | > 1000 | – |
| O=C1C2CCCN2C(=O)N1CCCCNCCc1ccco1 (stereo not given) | – | > 1000 | – |
| O=C1C2CCCN2C(=O)N1C/C=C\CNCC1CCc2ccccc2O1 (stereo not given) | – | 114 | – |
| Cl.O=C1C2CCCN2C(=O)N1CCCCNCCc1ccc2ccccc2c1 (stereo not given) | – | – | Ki [5]: > 1000 nM; Ki (D(2) dopamine receptor): > 1000 nM; Ki [6]: 99 nM |
| O=C1C2CCCN2C(=O)N1CCCCNCc1ccc2ccccc2c1 (stereo not given) | > 1000 | 49 | – |
| O=C1C2CCCN2C(=O)N1Cc1cccc(CNCC2CCc3ccccc3O2)c1 (stereo not given) | > 1000 | – | – |
| O=C1C2CCCN2C(=O)N1C/C=C/CNCC1CCc2ccccc2O1 (stereo not given) | > 1000 | 27 | – |
| O=C1C2CCCN2C(=O)N1CCCNCC1CCc2ccccc2O1 (stereo not given) | > 1000 | 8.2 | Emax [2]: 94.3%; EC50 [3]: 23.3 nM |
| O=C1C2CCCN2C(=O)N1CCCCNCCc1cccs1 (stereo not given) | – | > 1000 | – |
| O=C1C2CCCN2C(=O)N1Cc1ccc(CNCC2CCc3ccccc3O2)cc1 (stereo not given) | > 1000 | 28 | – |
| O=C1C2CCCN2C(=O)N1CCCCNCCc1ccccn1 (stereo not given) | – | > 1000 | – |
